This is a sample that favours compounds with a hit; in the whole collection about 1.9% have one here.
M5 ag: human M5 muscarinic receptor agonists, primary screen, CHO-K1 cells, Fluo-8 calcium fluorescence | Muscarinic acetylcholine receptor M5 (Homo sapiens), P08912 | CHO-K1 hM5 cells; 0% DMSO wells, 100% maximal acetylcholine response | activation, % at 3 µM | 360,000 tested, 0.19% active | AID 624037, 2012;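 active = activation above the run's mean over test compounds plus 3 SD, cut at about 23% in these data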;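 note: signal is peak over basal fluorescence ratio across the kinetic read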
Target sequence (P08912 whole entry, looked up): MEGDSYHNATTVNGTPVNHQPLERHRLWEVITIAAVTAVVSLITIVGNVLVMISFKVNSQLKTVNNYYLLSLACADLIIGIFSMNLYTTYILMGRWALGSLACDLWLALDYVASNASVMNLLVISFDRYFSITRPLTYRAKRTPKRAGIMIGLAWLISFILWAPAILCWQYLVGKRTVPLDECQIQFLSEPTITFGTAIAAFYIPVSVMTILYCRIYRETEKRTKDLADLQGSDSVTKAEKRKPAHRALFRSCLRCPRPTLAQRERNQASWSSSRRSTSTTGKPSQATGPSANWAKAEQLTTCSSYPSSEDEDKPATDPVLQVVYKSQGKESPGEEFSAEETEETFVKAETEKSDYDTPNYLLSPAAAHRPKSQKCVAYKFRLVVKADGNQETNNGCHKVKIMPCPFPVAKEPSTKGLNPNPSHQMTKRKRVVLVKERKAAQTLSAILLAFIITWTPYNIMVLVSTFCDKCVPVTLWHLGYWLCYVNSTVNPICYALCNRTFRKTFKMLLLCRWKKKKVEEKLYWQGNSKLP
CHRM5 antagonist: human M5 muscarinic receptor antagonists, primary screen, CHO cells, Fluo-8 calcium fluorescence. Muscarinic acetylcholine receptor M5 (Homo sapiens), P08912. CHO-hM5 cells, ACh EC80. inhibition, % at 3 µM. 360,000 tested, 0.59% active. AID 624040, 2012;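 active = inhibition above a per-plate cutoff, the mean of that plate's test compounds plus 3 SD, cut at about 27% in these data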;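 note: 0% = acetylcholine EC80 with DMSO and 100% = DMSO without agonist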
M4 ag: human M4 muscarinic receptor agonists, primary screen, CHO-K1 cells, Fluo-8 calcium fluorescence. AID 624127, 2012. Muscarinic acetylcholine receptor M4 (Homo sapiens), P08173. 360,000 tested, 0.14% active. CHO-K1 hM4/Gqi5; vehicle 0%, full acetylcholine response 100%. activation, % at 3 µM;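 active = activation above the run mean over all test wells plus 3 SD, cut at about 32% in these data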;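 note: peak over basal fluorescence ratio per well then scaled between controls; 0% = DMSO wells and 100% = acetylcholine at EC100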
M4 antag: human M4 muscarinic receptor antagonists, primary screen, CHO cells, Fluo-8 calcium fluorescence. inhibition, % at 3 µM. CHO-hM4 cells, ACh EC80. Muscarinic acetylcholine receptor M4 (Homo sapiens), P08173. 360,000 tested, 0.73% active. AID 624125, 2012;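 active = inhibition above its plate's cutoff, the mean inhibition of sample wells plus 3 SD, cut at about 27% in these data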;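 note: 0% = acetylcholine EC80 with DMSO and 100% = DMSO without agonist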
CHRM5 PAM: human M5 muscarinic receptor positive allosteric modulators, primary screen, CHO-K1 cells, Fluo-8 calcium fluorescence. CHO-K1 hM5, ACh EC20 PAM; 0% = ACh EC20, 100% = ACh EC100. Muscarinic acetylcholine receptor M5 (Homo sapiens), P08912. activation, % at 3 µM. AID 624038, 2012. 360,000 tested, 0.3% active;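 active = activation above the run cutoff, the mean activation of all test compounds plus 3 SD, cut at about 18% in these data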
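Probe or stimulus: acetylcholine, EC20 level; Assay system: human M5 receptor in CHO-K1 cells; Schedule: compound preincubation 140 s before EC20 acetylcholine addition; Technique: intracellular calcium via Fluo-8 fluorescence; Dosing: single-point, 3 µM nominal; Read-out basis: percent activation from peak-over-basal fluorescence ratio, scaled EC20-to-EC100 acetylcholine; Repeats: one well per compound, no replicates.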
M4 PAM: human M4 muscarinic receptor positive allosteric modulators, primary screen, CHO-K1 cells, Fluo-8 calcium fluorescence; AID 624126, 2012; 360,000 tested, 0.4% active; CHO-K1 hM4/Gqi5, ACh EC20; 0% = ACh EC20, 100% = maximal ACh; activation, % at 3 µM;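 active = activation above its plate's cutoff, the mean activation of sample wells plus 3 SD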
* marks the source's active call; other numbers are inactive results.

Screening COc1ccc(C(CCNCc2ccc(N(C)C)cc2)C(C)C)cc1 (stereo unspecified) returned M5 ag 3, CHRM5 antagonist 19, M4 ag 27, M4 antag 42*, CHRM5 PAM -29 and M4 PAM -52.
For Cc1ccc(-c2nc(C=Nc3cccc(C)c3)c(O)o2)cc1 the results were M5 ag 1, CHRM5 antagonist -1, M4 ag 1, M4 antag -9, CHRM5 PAM 18* and M4 PAM 5.
For Cc1ccc(S(=O)(=O)NC(=O)C2(C)CCN2C(=O)c2cccc(F)c2)cc1 (stereo unspecified) the results were M5 ag 1, CHRM5 antagonist 5, M4 ag 0, M4 antag -6, CHRM5 PAM 0 and M4 PAM 5.
Screening Cc1ccc(CNC(=O)[C@H]2O[C@@H](n3ccc(N)nc3=O)[C@H](O)[C@@H]2O)o1 returned M5 ag 1, CHRM5 antagonist -14, M4 ag 2, M4 antag -17, CHRM5 PAM 10 and M4 PAM 20*.
`COc1ccc(S(=O)(=O)N2CCc3ccccc32)cc1C(=O)Nc1ccc(NC(C)=O)cc1` gave M5 ag 1, CHRM5 antagonist 7, M4 ag 2, M4 antag 12, CHRM5 PAM 0 and M4 PAM 8.
For Fc1ccc(N2CCN(Cc3cn[nH]c3-c3ccccc3)CC2)cc1 the results were M5 ag 7, CHRM5 antagonist 4, M4 ag 1, M4 antag -3, CHRM5 PAM -3 and M4 PAM -7.
CC(C)(C)S(=O)(=O)N1Cc2cc(=O)n(Cc3ccccc3)c(CCO)c2[C@H]1CCO was read as M5 ag 1, CHRM5 antagonist -3, M4 ag 0, M4 antag -6, CHRM5 PAM 5 and M4 PAM -2.
Screening CCOc1ccc(-c2nc(CSCC(=O)N3CCN(c4cccc(OC)c4)CC3)c(C)o2)cc1 returned M5 ag 7, CHRM5 antagonist 27*, M4 ag 20, M4 antag 3, CHRM5 PAM -20 and M4 PAM -11.
Screening O=C(O)CN(c1ccccn1)S(=O)(=O)c1ccc(Cl)cc1 returned M5 ag -2, CHRM5 antagonist -8, M4 ag 0, M4 antag -4, CHRM5 PAM 13 and M4 PAM 20*.
For CNC(=O)c1ccc(NC(=O)C2CCN(S(=O)(=O)c3cccc(C(F)(F)F)c3)CC2)cc1 the results were M5 ag 0, CHRM5 antagonist -10, M4 ag 0, M4 antag -11, CHRM5 PAM 19* and M4 PAM 6.
For NC(=O)CC[C@@H]1NC(=O)[C@H](CO)NC(=O)c2cc([N+](=O)[O-])cc(I)c2OCC[C@@H](C(N)=O)NC1=O the results were M5 ag 5, CHRM5 antagonist -4, M4 ag 1, M4 antag 7, CHRM5 PAM 2 and M4 PAM 5.
CCCCC(CC)C(=O)NCCCN1CCN(CCCNC(=O)C(CC)CCCC)CC1 (stereo unspecified) was read as M5 ag -8, CHRM5 antagonist -4, M4 ag -1, M4 antag 34*, CHRM5 PAM -1 and M4 PAM -9.
Screening c1ccc2c(c1)CC(N1CCCCC1)c1ccccc1S2 (stereo unspecified) returned M5 ag -20, CHRM5 antagonist 3, M4 ag -1, M4 antag -18, CHRM5 PAM -32 and M4 PAM -24.
Screening COc1cc(Cl)c(C)cc1NC(=O)c1ccc(NS(=O)(=O)c2ccc(F)c(F)c2)cc1 returned M5 ag 1, CHRM5 antagonist 5, M4 ag 0, M4 antag -9, CHRM5 PAM 8 and M4 PAM 20*.
For CC(=O)Nc1ccc(C(=O)Nc2cc(C)on2)cc1 the results were M5 ag -2, CHRM5 antagonist 0, M4 ag -1, M4 antag 28*, CHRM5 PAM -2 and M4 PAM -13.
Nc1nc(N)c(N=O)c(Nc2ccc(Cl)c(Cl)c2)n1 was read as M5 ag 52*, CHRM5 antagonist 2, M4 ag 19, M4 antag -12, CHRM5 PAM -1 and M4 PAM 21.
COc1ccc2c(c1)c1c3n2CCN(C)C3=NCC1 was read as M5 ag 1, CHRM5 antagonist -2, M4 ag 1, M4 antag -6, CHRM5 PAM 7 and M4 PAM 15*.
`COc1ccc(-c2sc(Nc3ccccc3)n[n+]2-c2ccc(F)cc2)cc1Br` gave M5 ag -5, CHRM5 antagonist 14, M4 ag 1, M4 antag 10, CHRM5 PAM -5 and M4 PAM 14.
`COC(=O)c1cccc(NC(=O)CSc2nc(O)c(-c3ccccc3)c(=O)[nH]2)c1` gave M5 ag 0, CHRM5 antagonist 0, M4 ag 1, M4 antag -5, CHRM5 PAM 11 and M4 PAM 24*.
CCOC(=O)C(C(=O)Nc1ccccc1)C1CCCCC1 (stereo unspecified) was read as M5 ag -7, CHRM5 antagonist 21, M4 ag 3, M4 antag 3, CHRM5 PAM -17 and M4 PAM -7.
Cc1c(N=Cc2c(O)n(C)c(=O)c3ccccc23)c(=O)n(-c2ccccc2)n1C was read as M5 ag 3, CHRM5 antagonist -5, M4 ag 1, M4 antag 5, CHRM5 PAM -2 and M4 PAM -1.
`CCN(CC)CCNC(=O)c1ccc(N)cc1` gave M5 ag -1, CHRM5 antagonist -6, M4 ag 0, M4 antag 29*, CHRM5 PAM 1 and M4 PAM -13.
Screening CCCCn1c(N)c(N(CC)C(=O)C2=NN(c3ccccc3)C(=O)CC2)c(=O)[nH]c1=O returned M5 ag 4, CHRM5 antagonist -6, M4 ag 2, M4 antag 1, CHRM5 PAM 4 and M4 PAM 5.
CC1(C(=O)Nc2ccc3c(c2)OCCO3)CN(S(C)(=O)=O)CC(=O)N1Cc1ccco1 (stereo unspecified) was read as M5 ag 3, CHRM5 antagonist -6, M4 ag 1, M4 antag -9, CHRM5 PAM -1 and M4 PAM 4.
Screening COc1ccc(N(C)C(=O)CN(C)S(=O)(=O)c2ccc3c(c2)c(=O)n(C)c(=O)n3C)c(OC)c1 returned M5 ag -5, CHRM5 antagonist 15, M4 ag 2, M4 antag -14, CHRM5 PAM -5 and M4 PAM 13.

High-throughput results from PubChem.
